According to paper PMC8485890 (Hepatology Communications, 2021):

Experiments:
C57BL/6J mice = assay: Survival of mice after APAP overdose; type: in vivo, mouse (C57BL/6J); settings: APAP 600 mg/kg oral gavage, within 24 hours
Outline: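 Fasted C57BL/6J mice were dosed by oral gavage with APAP dissolved in warm saline, at several doses including 600 mg/kg, and survival was tracked (n ≥ 9 per group). In the 24-h treatment arm, peptide was given intravenously at 100 µg/dose, 6, 12 and 18 h after APAP.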

[1] = tested on: liver of APAP-treated mice; assay: Serum ALT; type: in vivo, mouse; settings: APAP 600 mg/kg oral gavage; 6 to 36 hours after overdose
Outline: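 Fasted mice received APAP 600 mg/kg, dissolved in warm saline, by oral gavage. Hepatocyte necrosis was followed over time by serum ALT, and liver sections were examined by H&E histopathology. Groups had at least five mice, and each experiment was done at least twice. Data are mean ± SEM, analysed by t test or one-way ANOVA.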

liver = assay: Histopathology of liver sections; type: in vivo, mouse; settings: APAP 600 mg/kg, H&E-stained liver sections, up to 24 hours
Outline: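 APAP (600 mg/kg) was given in warm saline by oral gavage to fasted mice. Livers were taken at times up to 24 h. Necrotic areas were scored on sections stained with hematoxylin and eosin. Groups had at least five mice, and experiments were repeated at least twice. Data are mean ± SEM.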

[2] = tested on: pro-inflammatory mediators in liver and serum; assay: Cytokine/chemokine ELISA in liver lysates and serum of APAP-treated mice; type: in vivo, mouse; settings: APAP 600 mg/kg, as early as 6 hours
Outline: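 Fasted mice received APAP (600 mg/kg) dissolved in warm saline by oral gavage; controls received vehicle. TNF-α, CXCL1, CXCL2 and CXCL6 were measured by ELISA in liver lysates and serum over a time course after overdose. Groups had at least five mice, and experiments were run at least twice. Data are mean ± SEM, compared by one-way ANOVA.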

neutrophils in the liver = assay: Neutrophil recruitment to the liver; type: in vivo, mouse (LysM-eGFP); settings: APAP-treated LysM-eGFP mice, time course
Outline: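 LysM-eGFP mice were fasted and given oral APAP in warm saline. Neutrophils were counted in the liver by their GFP signal using confocal intravital microscopy over the injury time course. Extracellular DNA was visualised with i.v. Sytox green (2 µL of 5 mM). Groups had at least five mice, with experiments repeated at least twice. Data are mean ± SEM.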

[3] = tested on: myeloperoxidase (MPO) activity in liver; assay: MPO activity in liver lysates; type: in vivo, mouse; settings: APAP-treated C57BL/6J mice
Outline: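 MPO activity was measured in liver lysates as an estimate of neutrophil infiltration. C57BL/6J mice were fasted, then dosed with APAP in warm saline by oral gavage. Treatment arms received 100 µg peptide i.v. at 6, 12 and 18 h after overdose. Groups had at least five mice, and each experiment was run at least twice. Data are mean ± SEM, compared by t test or one-way ANOVA.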

[4] = tested on: APAP-induced liver injury; settings: reducing agent; cited from earlier work
bacterial DNA = bacterial DNA present in skin injury; cited from earlier work
[5] = cited from earlier work
[6] = tested on: extracellular DNA and MIG30 staining in the liver; assay: Enzymatic removal of DNA and MIG30 staining from the injured liver; type: in vivo, mouse; settings: APAP-treated mice, MIG30-TAMRA 20 µg; hyaluronidase 1,000 U or heparinase III 100 µg i.v.; up to 10 minutes
Outline: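 Fasted mice received APAP (dissolved in warm saline) by oral gavage. They then received i.v. Sytox green and 20 µg TAMRA-labelled peptide. Next they were given i.v. hyaluronidase (1,000 U) or heparinase III (100 µg); DNase 1 (1,000 U) was given similarly. Mean fluorescence intensity of DNA and peptide in liver was followed by confocal intravital microscopy for up to 10 minutes.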

## CC(=O)Nc1ccc(O)cc1 [APAP, Acetaminophen]
C57BL/6J mice
  mortality: 40%
[1]
  liver damage (serum ALT levels): significant liver damage as early as 6 hours after APAP intoxication and up to 36 hours after the overdose
liver
  hepatic necrosis (histopathology): extensive hepatic necrosis
[2]
  CXCL1 produced in the liver: significant amounts
  CXCL2 produced in the liver: significant amounts
  CXCL6 produced in the liver: significant amounts
  TNF-α produced in the liver: significant amounts
Neutrophils in the liver
  neutrophil infiltration in the liver: profound neutrophil infiltration was observed between 12 and 36 hours after injury, which was maximal at the 24‐hour timepoint
[3]
  neutrophils in liver by MPO assay: presence of neutrophils predominantly 24 hours after APAP treatment

## CC(=O)N[C@@H](CS)C(=O)O [N‐acetylcysteine]
[4]
  effect on APAP-induced liver injury and inflammation: effective only if given soon after the APAP challenge or as a pretreatment

## CXCL10: chemokine CXCL10
Bacterial DNA
  binding to bacterial DNA: bind to bacterial DNA

## CXCL11: chemokine CXCL11
Bacterial DNA
  binding to bacterial DNA: bind to bacterial DNA

## KKVLKVRKAQRSRQKKTT [control peptide]
[5]
  GAG binding: poor GAG affinity

## hyaluronidase
[6]
  removal of MIG30 staining from liver by glycosidase: Neither the DNA nor the MIG30 staining were significantly removed

B1: CXCL9: full-length chemokine CXCL9 (protein, UniProt Q07325 1-125, looked up)
chain: MKKSGVLFLLGIILLVLIGVQGTPVVRKGRCSCISTNQGTIHLQSLKDLKQFAPSPSCEKIEIIATLKNGVQTCLNPDSADVKELIKKWEKQVSQKKKQKNGKKHQKKKVLKVRKSQRSRQKKTT
modifications: full-length
Bacterial DNA
  binding to bacterial DNA: bind to bacterial DNA

B2: heparinase: Heparinase III produced and provided by A. Kungl (protein, UniProt Q59289 25-659, looked up)
Heparin-sulfate lyase: QSSSITRKDFDHINLEYSGLEKVNKAVAAGNYDDAAKALLAYYREKSKAREPDFSNAEKPADIRQPIDKVTREMADKALVHQFQPHKGYGYFDYGKDINWQMWPVKDNEVRWQLHRVKWWQAMALVYHATGDEKYAREWVYQYSDWARKNPLGLSQDNDKFVWRPLEVSDRVQSLPPTFSLFVNSPAFTPAFLMEFLNSYHQQADYLSTHYAEQGNHRLFEAQRNLFAGVSFPEFKDSPRWRQTGISVLNTEIKKQVYADGMQFELSPIYHVAAIDIFLKAYGSAKRVNLEKEFPQSYVQTVENMIMALISISLPDYNTPMFGDSWITDKNFRMAQFASWARVFPANQAIKYFATDGKQGKAPNFLSKALSNAGFYTFRSGWDKNATVMVLKASPPGEFHAQPDNGTFELFIKGRNFTPDAGVFVYSGDEAIMKLRNWYRQTRIHSTLTLDNQNMVITKARQNKWETGNNLDVLTYTNPSYPNLDHQRSVLFINKKYFLVIDRAIGEATGNLGVHWQLKEDSNPVFDKTKNRVYTTYRDGNNLMIQSLNADRTSLNEEEGKVSYVYNKELKRPAFVFEKPKKNAGTQNFVSIVYPYDGQKAPEISIRENKGNDFEKGKLNLTLTINGKQQLVLVP
[6]
  removal of MIG30 staining from liver by glycosidase: Neither the DNA nor the MIG30 staining were significantly removed
